# Source: PubChem (several laboratories)
# In the library only some 4.2% were active in any assay of this set; here they are far more common.
# Autophagy mod – alters autophagy in cells. 190,000 tested, 0.98% active. calls only at 10 µM (by protocol). MEF GFP-LC3 puncta imaging; test concentration mostly 10 µM. AID 463193;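 active = percentage of spot-positive cells more than 3 SD above its plate mean, without a fluorescence outlier flag or 80% toxicity; inconclusive = no clear call, values can overlap the other calls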
# Ins promoter up – MIN6 insulin promoter up-regulation. z-score at 5 µM. 190,000 tested, 0.3% active. MIN6 insulin promoter-GFP reporter, high-content imaging; hits give high values;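 active = z-score above 3 at 5 µM with at least 500 cells counted in the well; inconclusive = wells under 500 cells, flagged as cytotoxic or low count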
# WT yeast gro inh – growth inhibition of WT yeast, mitochondrial fusion screen | AID 1362 | inhibition, % at 10 µM | 190,000 tested, 2.1% active | mitochondrial fusion phenotypic screen, WT strain; in the data active = inhibition above about 58%; tested in S. cerevisiae
# KCC2 mod – modulates chloride dependent transport by human KCC2; 190,000 tested, 2.2% active; KCC2 cells, thallium flux FluoZin-2 fluorescence; B-score of Tl+ flux slope (higher = more flux/activation; lower = inhibition) at 10 µM; Q9H2X9;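 active = thallium flux slope and its plate-corrected score both differing from the plate sample mean at a set confidence after two filtering rounds, in either direction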;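 note: slope of fluorescence scaled to starting intensity during 10 to 20 s after thallium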
# SKKanGAS inh – SKKanGAS growth inhibition; S. pyogenes SKKanGAS, kanamycin growth, BacTiter-Glo, 6 h; inhibition, % at 7.5 µM; 300,000 tested, 1.3% active;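 active = mean replicate score, as percent of positive control median, at least 50; inconclusive = mean below 50 but one replicate at or above 50; inactive = mean and every replicate below 50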;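 note: strain carries kanamycin resistance gene driven by streptokinase promoter and grows in 40 µg/ml kanamycin; loss of luminescence reflects streptokinase promoter inhibition or plain growth inhibition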
# Rad51 HR inh – blocks human Rad51 in homologous recombination; Q06609; hRad51 DNA strand exchange, fluorescence dequenching; inhibition, % at 10 µM; 200,000 tested, 0.085% active; AID 1385;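 active = inhibition above 40% at the single screening dose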
# Target sequence (Q06609 whole entry, looked up): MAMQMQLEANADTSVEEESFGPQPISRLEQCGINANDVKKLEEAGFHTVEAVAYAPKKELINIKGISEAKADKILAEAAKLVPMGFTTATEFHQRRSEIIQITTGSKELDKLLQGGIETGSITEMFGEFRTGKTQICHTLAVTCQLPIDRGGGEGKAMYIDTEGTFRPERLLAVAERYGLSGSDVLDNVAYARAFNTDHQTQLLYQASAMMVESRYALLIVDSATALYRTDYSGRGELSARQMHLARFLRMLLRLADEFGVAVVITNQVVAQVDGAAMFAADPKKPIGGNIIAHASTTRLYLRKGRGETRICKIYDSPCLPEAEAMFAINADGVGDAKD
#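 Material: Human Rad51 nucleoprotein filaments preassembled on unlabelled ssDNA | Also added: Labelled 47-mer dsDNA for strand exchange | Dosing: Single dose, 10 µM final compound | Schedule: 30-min compound preincubation and 15-min exchange, both room temperature | Technique: Fluorescence dequenching at 485/520 nm | Measure: Percent inhibition relative to plate controls and blanks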
# Numbers stand for hits; i = inactive; ? = inconclusive; nt = no result given; + = active, no number.
SMILES,Autophagy mod,Ins promoter up,WT yeast gro inh,KCC2 mod,SKKanGAS inh,Rad51 HR inh
CC(O)[C@H]1CNC(=O)C(=O)N1CCc1cc(C(F)(F)F)cc(C(F)(F)F)c1 (some centres undefined),nt,i,nt,i,i,i
Cc1ccccc1OCC(=O)OCC(=O)Nc1cc(S(=O)(=O)N2CCCCC2)ccc1Cl,nt,nt,nt,nt,i,nt
O=C(COc1ccccc1)Nc1cccc(-c2nc3cc4ccccc4cc3[nH]2)c1,i,i,i,i,67,i
Cc1cc2nc(CCN(C(=S)NCC(C)C)C3CCCC3)[nH]c2cc1C,i,nt,nt,-5.6,i,nt
CCCOC(=O)c1ccc(Oc2cn[nH]c2-c2ccc(O)cc2O)cc1,nt,i,nt,i,76,i
OCCSc1nc(-c2cccnc2)nc2ccccc12,i,i,i,nt,i,i
CCc1ccc(-c2cc(C(=O)N3N=C(C(F)F)CC3(O)C(F)F)c3ccccc3n2)cc1 (centres undefined),i,i,80,i,i,i
C(=N\N=C\c1ccccn1)/c1ccccn1,nt,nt,nt,nt,i,nt
CCN(CC(=O)Nc1ccc([N+](=O)[O-])cc1OC)c1ccccc1,i,i,i,nt,i,i
C=C[C@]1(C)C[C@@H](OC(=O)CSCCN(CC)CC)[C@]2(C)C(C)CC[C@]3(CCC(=O)[C@H]32)[C@@H](C)[C@@H]1O (some centres undefined),nt,nt,nt,nt,104,nt
CCN(CC)C(=S)Sc1c(-c2ccccc2)c2cc(Cl)ccc2[nH]c1=O,i,i,i,i,91.6,i
O=C(/C=C/c1c[nH]c2ccccc12)c1cccc2ccccc12,i,i,61,i,i,i
O=C(CN1C(=O)c2ccccc2S1(=O)=O)Nc1ccc(S(=O)(=O)N2CCCCC2)cc1,i,i,i,i,i,73
S=c1[nH]nc(CSCCOc2ccccc2)o1,nt,i,nt,i,i,i
CCOc1ccccc1N1CCN(C(=O)c2ccc3[nH]c4c(c3c2)CCCC4)CC1,i,i,58,i,i,i
COCCOC(=O)c1c(C)nc(SCC(=O)Nc2cccc3ccccc23)c(C#N)c1-c1ccco1,i,i,i,i,50,i
CC1CN(C(=O)/C(C#N)=C2\N=C(NC(=O)c3ccccc3Cl)c3ccccc32)CC(C)O1 (centres undefined),i,i,i,i,nt,i
COc1cc(/C=N/NC(N)=O)ccc1OCC(=O)Nc1cc(C)c(C)cc1Br,+,i,i,i,i,i
COc1ccccc1Cn1c(-c2ccccc2OC)nc2ccccc21,i,nt,72.1,nt,i,i
CCOC(=O)Cc1csc(NC(=O)Cn2c(=O)oc3ccccc32)n1,nt,i,nt,i,i,nt
COc1cccc2c1c(NC(=O)Nc1ccc(F)cc1F)nn2C,nt,i,nt,i,i,i
O=c1cc(-c2ccccc2)[nH]n1-c1ccc([N+](=O)[O-])cc1,i,nt,nt,i,51,i
COc1cc(C(=O)NS(=O)(=O)c2ccccc2C)ccc1Cc1cn(C)c2ccc(NC(=O)OC3CCCC3)cc12,nt,i,i,i,67.6,i
COc1cc(C2C(C#N)=C(N)Oc3cc(N)ccc32)cc(OC)c1OC (centres undefined),+,i,i,i,nt,i
CC(C)Oc1ccc(CC2CCC(=O)N(C)C2=O)cc1 (centres undefined),i,i,i,i,i,nt
SMILES,Autophagy mod,Ins promoter up,WT yeast gro inh,KCC2 mod,SKKanGAS inh,Rad51 HR inh
Cc1cc(CN(C)C(=O)c2ccc(OC3CCN(CCc4ccccc4)CC3)cc2)on1,nt,nt,nt,nt,i,nt
CCOc1ccccc1N1CCN(C(=O)c2cc3c(C)cc(C)cc3[nH]2)CC1,nt,nt,nt,nt,i,nt
O=C(O)CCCN=CC1=C(O)CNC1=O,i,nt,i,i,i,i
Cc1[nH]n(-c2ccc(Br)cc2)c(=O)c1/C=N/NC(=O)c1ccccc1,nt,nt,nt,nt,90,nt
COc1ccc(-c2cccc(NS(=O)(=O)c3cc([N+](=O)[O-])c(C)c([N+](=O)[O-])c3)c2)nn1,nt,nt,nt,nt,i,nt
O=C(c1ccc(Cl)cc1[N+](=O)[O-])N(Cc1ccccc1)Cc1ccccc1,i,i,61,i,i,i
Cc1cc([N+](=O)[O-])cc(/C=N\NC(=O)C2COc3ccccc3O2)c1O (centres undefined),nt,i,nt,i,106,i
CCOC(=O)c1cnc(-n2nc(C)cc2C)nc1NC1CCCC1,nt,i,nt,i,96.5,i
Cc1[nH]c2ccccc2c1C(=O)COC(=O)c1c(-c2c(F)cccc2Cl)noc1C,i,i,85,i,i,i
COC(=O)c1ccc(-n2c(C)ccc2-c2ccccc2)cc1,i,i,i,nt,i,i
Cc1cc(NS(=O)(=O)c2ccc(NC(=O)CSc3nc4sc(C)c(C)c4c(=O)[nH]3)cc2)no1,i,i,i,i,54,i
O=C(Nc1ccccc1C(=O)O)c1cc(S(=O)(=O)N2CCCCC2)c(Cl)cc1Cl,nt,nt,nt,nt,i,nt
Cc1ccccc1OCCSCc1nc2ccccc2[nH]1,i,i,75,i,i,i
CCN(Cc1ccccc1)c1ccc(/C=N/NC(=S)NC(C)C)cc1,i,i,69,i,i,i
CCOC(=O)c1ccc(NC(=S)N2CCSC2c2ccc(OC)cc2)cc1 (centres undefined),i,i,i,i,i,i
Cn1ccnc1COc1ccc(/C=N/O)cc1,nt,nt,nt,nt,i,nt
COc1cc(NC(=O)c2cc3ccccc3cc2O)c(OC)cc1Cl,nt,i,nt,i,i,i
O=C(NC1CCCCC1)c1cc(-c2cccc(Cl)c2)on1,nt,nt,nt,nt,i,nt
CCCCCCCCCCCCCCCCn1cc[n+](C)c1,+,?,i,i,114,i
Cc1ccccc1Cn1cnc2c(cnn2C(C)(C)C)c1=O,i,i,i,nt,i,i
O=c1[nH]c2cccc(F)c2n2cccc12,nt,nt,nt,nt,i,nt
C=CC1=C(C(=O)O)N2C(=O)[C@@H](NC(=O)/C(=N\O)c3csc(N)n3)[C@H]2SC1 (stereo in doubt),nt,nt,nt,nt,107,i
O=C(Cc1ccccc1F)Nc1ccccc1N1CCCC1,nt,nt,nt,nt,i,nt
C/C(CC(=O)Nc1ccc(F)cc1)=N\NC(=O)COc1ccccc1,i,i,i,i,i,i
Cc1c(C)n2c(SCC(=O)N3CC(C)OC(C)C3)nnc2[nH]c1=O (centres undefined),nt,nt,nt,nt,i,nt
SMILES,Autophagy mod,Ins promoter up,WT yeast gro inh,KCC2 mod,SKKanGAS inh,Rad51 HR inh
CCSc1nc(N)c(C#N)c(-c2ccccc2Cl)c1C#N,i,i,i,nt,i,i
COc1ccc(NC(=O)CSc2nnc(NC(C)=O)s2)c([N+](=O)[O-])c1,i,i,i,i,i,nt
Cc1ccc2sc(N(CCCN(C)C)C(=O)c3nc4ccccc4s3)nc2c1C,i,i,58.6,i,i,i
Cc1ccc(/C=C/C(=O)c2cc(Br)ccc2OC(=O)c2ccco2)cc1,i,i,i,i,i,i
CCSC1=NC(C)(C)C=C(/C=C/c2ccc(Cl)cc2Cl)N1,i,i,59.9,i,i,nt
CCOC(=O)C1=C(C)NC(SC)=NC1c1ccc(OC)cc1 (centres undefined),i,i,i,i,i,nt
CC(OC(=O)Cc1n[nH]c(=O)c2ccccc12)C(=O)Nc1ccc(Cl)cn1 (centres undefined),nt,nt,nt,nt,68,nt
Cc1nc(NC(=O)c2cccc(Cl)c2)sc1C(=O)N1CCCCC1,i,i,i,i,i,i
Cc1cccc(C)c1NC(=O)NC1(C(=O)N2CCOCC2)CCCCC1,i,i,i,i,i,i
Cc1ccc(CSc2ncnc3c2cnn3-c2ccc(C)cc2)cc1,i,i,i,15.7,i,i
CCOc1ccc2nc(NC(=O)c3ccoc3C)sc2c1,i,i,79.4,i,91.0,i
